Experimental data taken from publication PMC9884087 (Journal of Medicinal Chemistry, 2023).

Columns and labels:
TcCYP51 = TcCYP51 (Trypanosoma cruzi, UniProt Q7Z1V1); test: Fluorescence-based Trypanosoma cruzi CYP51 inhibition assay; assay type: biochemical; settings: concentrations up to and including 100 μM
[1] = Mouse preliminary tolerability study; assay type: in vivo
Outline: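 Dosing was oral, twice daily, for 5 days. Recorded: mortality, clinical observations (e.g. temperature to touch, posture, gait, activity), body weight and weight gain, food consumption, and gross pathology.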

[2] = Mouse pharmacokinetic study; assay type: in vivo; settings: for clearance: female, Balb/c, mouse, plasma, iv
Outline: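 Female Balb/c mice received test compound i.v. plus p.o., either 1 and 50 mg/kg or 2 and 12.5 mg/kg (n = 3 mice per route). Some arms were pretreated with 1-aminobenzotriazole (50 mg/kg p.o., 2 h before dosing) as a cytochrome P450 inhibitor; others had none. Blood concentration–time profiles were obtained.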

[3] = system: T. cruzi strain (CL Brener); test: In vivo efficacy, bioluminescent acute T. cruzi infection in BALB/c mice; design: species or system Trypanosoma cruzi; settings: 50 mg/kg BID p.o. 5 days
Outline: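 Female BALB/c mice, 7–8 weeks old, housed specific-pathogen-free, infected i.p. with 1 × 10³ CL Brener trypomastigotes from SCID mouse blood. The parasites constitutively express the red-shifted luciferase PpyRE9h. From day 14 post-infection (acute peak), mice (n = 3) received test compound orally at 50 mg/kg twice daily for 5 days. Parasite burden was tracked by in vivo bioluminescence imaging against untreated controls through day 18, with animals observed for adverse effects.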

Mouse cassette dosing PK = assay type: in vivo; settings: male, ICR, plasma, iv, 0.1 mg/kg
[4] = system: panel of 35 known-liability targets including GPCRs and ion channels; test: Known-liability off-target panel; settings: 300 kinases at 1 μM and 35 known-liability targets at 10 μM
[5] = single p.o. dose 50 mg/kg, no ABT, 50 mg/kg

TcCYP51, sequence (Q7Z1V1 whole entry): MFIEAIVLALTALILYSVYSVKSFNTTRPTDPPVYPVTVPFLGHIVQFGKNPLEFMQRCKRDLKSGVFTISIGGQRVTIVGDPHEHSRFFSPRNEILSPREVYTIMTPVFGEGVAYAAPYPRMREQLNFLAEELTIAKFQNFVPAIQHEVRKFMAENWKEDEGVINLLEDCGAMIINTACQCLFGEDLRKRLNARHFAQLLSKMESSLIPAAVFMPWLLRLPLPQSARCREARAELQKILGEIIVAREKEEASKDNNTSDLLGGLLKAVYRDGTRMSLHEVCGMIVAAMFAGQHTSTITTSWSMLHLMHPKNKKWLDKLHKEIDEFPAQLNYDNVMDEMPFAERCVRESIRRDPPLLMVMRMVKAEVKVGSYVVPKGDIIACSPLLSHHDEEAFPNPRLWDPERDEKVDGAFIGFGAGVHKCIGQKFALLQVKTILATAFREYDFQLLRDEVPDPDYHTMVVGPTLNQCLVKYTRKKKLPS

With `Fc1ccc(C2CCN(c3nc(-c4ccccn4)nc4ccccc34)C2)cc1` (stereo not shown) [Compound 83, 4-[3-(4-Fluorophenyl)pyrrolidin-1-yl]-2-(pyridin-2-yl)quinazoline] the TcCYP51 inhibitory activity (TcCYP51) was “no inhibitory activity”.

In the case of `c1ccc(-c2nc(N3CCC(c4ccccn4)C3)c3ccccc3n2)nc1` (stereo not shown) [Compound 85, 2-(pyridin-2-yl)-4-(3-(pyridin-2-yl)pyrrolidin-1-yl)quinazoline], the “no-observed-adverse-effect-level (NOAEL)” value ([1]; BID p.o. 5 days, female mice) is reported as 100 mg/kg/dose (BID), the multiday tolerability observations ([1]; female Balb/c mice, 10, 50, 100 mg/kg/dose BID p.o. up to 5 days, 1 animal/group) is reported as “well tolerated” and the clearance ([2]; 2 mg/kg) is reported as 4.9 mL/min/kg. For the same compound, the “tolerability (single p.o. dose)” value ([2]; single dose 12.5 mg/kg p.o. with ABT 50 mg/kg p.o. 2 h prior) was “adverse tolerability events were observed after the single dose”, the “tolerability (single p.o. dose)” value ([2]; single dose 12.5 mg/kg p.o. with ABT 50 mg/kg p.o. 2 h prior, listed as 85 + ABT) was “poor” and the “tolerability (single p.o. dose)” value [2, 5] was “no adverse issues were noted”. For the same compound, the “adverse effects during treatment of infected mice” value [3] was “no adverse effects were observed” and the clearance (Mouse cassette dosing PK) was 38.5 mL/min/kg.

With `CC(C)(Nc1nc(-c2ccccn2)nc2ccccc12)c1ccccn1` [Compound 54, 2-(Pyridin-2-yl)-N-(2-(pyridin-2-yl)propan-2-yl)quinazolin-4-amine] the “tolerability (5 days BID p.o.)” value ([1]; healthy mice, 10, 50, 100 mg/kg BID p.o., 5 days) was “poor”, the clearance ([2]; 1 mg/kg) was 12.4 mL/min/kg and the “tolerability (single p.o. dose)” value [2, 5] was “No adverse reactions or compound-related side effects were observed”. The off-target activity [4] was “no known off-target activity with the exception of 5HT-1A antagonism”.
